Experimental data from different studies.
Each line is one published result; the experiments were not run side by side.

Structure (SMILES)	species	medium	route	dose	setting	Tmax
COCCOC(=O)C1=C(C)NC(C)=C(C(=O)OC(C)C)C1c1cccc([N+](=O)[O-])c1 (stereo not shown)	male Sprague-Dawley rat	plasma	oral	12 mg/kg	–	0.33 h
CC(C)OC(=O)NC1CCN(Cc2cc(Cl)c3cccnc3c2O)CC1	rat	blood	intraperitoneal	30 mg/kg	–	3 h
CCc1cc(C(=O)NC)c2nccc(N3CCc4c(cc(Cn5ccnc5)cc4-c4cn(C)nc4C(F)(F)F)C3=O)c2c1	male Sprague-Dawley rat	plasma	oral	50 mg/kg	single dose	0.8 h
C=CC(=O)N1CC2CC(n3nc(-c4ccc(C(=O)Nc5ccccn5)cc4)c4c(N)ncnc43)CC2C1 (stereo not shown)	male Wistar rat	plasma	oral	300 mg/kg	–	4 h
O=C(Nc1cc(F)c(F)c(F)c1)c1ccc(F)c(S(=O)(=O)NCc2cccc(B(O)O)c2)c1	male Sprague-Dawley rat	plasma	intravenous	2 mg/kg	–	0.08 h
Cc1c(-c2ccccc2)cccc1N1C(=O)c2cc(CN[C@H](C(=O)O)C(C)O)c(OCc3cccc(C#N)c3)cc2C1=O (stereo partly shown)	Sprague-Dawley rat	plasma	oral	50 mg/kg	–	0.53 h
N#Cc1ccc(Nc2nc(N)cc(Oc3c(F)cc(-c4ccc(C#N)cc4)cc3F)n2)cc1	Sprague-Dawley rat	plasma	oral	5 mg/kg	–	4 h
Oc1c(Br)cc(Cl)c2cccnc12	Sprague-Dawley rat	plasma	subcutaneous	10 mg/kg	–	1.2 h
CNC(=O)c1c(C)oc2cc(Oc3ncnc4cc(OC)c(OC)cc34)ccc12	Sprague-Dawley rat	plasma	oral	1 mg/kg	single dose	4.25 h
N#Cc1[nH]nnc1-c1cccc(-c2cc(F)cc(C(F)(F)F)c2)c1	male Sprague-Dawley rat	plasma	oral	10 mg/kg	–	0.8 h
CC(C)(O)[C@H]1CC[C@H](Nc2ccc3ncc(-c4cccc(C(F)(F)F)c4)n3n2)CC1	female Sprague-Dawley rat	plasma	oral	40 mg/kg	–	1 h
CCc1nc(C(N)=O)c(Nc2ccc(N3CCC(N4CCN(C)CC4)CC3)c(OC)c2)nc1NC1CCOCC1	male Sprague-Dawley rat	plasma	oral	10 mg/kg	–	11 h
N#Cc1[nH]nnc1-c1csc(-c2ccc(Cl)cc2)n1	male Sprague-Dawley rat	plasma	oral	10 mg/kg	–	1 h
COc1nc(-c2cc(C)c(N[C@@H](C)c3cc(F)cc(F)c3)nn2)ccc1-n1cnc(C)c1	male Sprague-Dawley rat	plasma	oral	5 mg/kg	single dose	5.3 h
CCOC(=O)[C@@]12C[C@@H]1[C@@H](n1ccc3c(NC)nc(C#Cc4ccc(Cl)s4)nc31)[C@H](O)[C@@H]2O	male Sprague-Dawley rat	plasma	oral	10 mg/kg	–	1.17 h
COc1ccc2c(Cc3ccccc3F)c3n(c(=O)c2c1OC)CCc1cc2c(cc1-3)OCO2	rat	plasma	oral	5 mg/kg	–	2.66 h
